Results on 29 compounds are retold here after ChEMBL document CHEMBL1142700, “Nonpolar and short side chain groups at C-11beta of estradiol result in antiestrogens” (J Med Chem, 2005).

Assay [1] concerns Ishikawa. Description: Inhibitory constant against stimulation of alkaline phosphatase activity in Ishikawa cells. Format: functional, cell-based, Homo sapiens.
The target in assay [2] is Estrogen receptor beta (Homo sapiens) (UniProt Q92731). Put plainly: Inhibition of [3H]E2 binding to human Estrogen receptor-beta ligand binding domain (LBD) expressed in Escherichia coli lysates. The method, boiled down:
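Human ERβ LBD (M214-Q530) in E. coli lysates; overnight room-temperature competition with [3H]E2, charcoal separation of bound from free. RBA relative to E2 from EC50 ratio × 100, at least three duplicate experiments.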

Assay [3] concerns the target Estrogen receptor (Rattus norvegicus) (UniProt P06211+Q62986). Put plainly: Relative binding affinity for estrogen receptor of rat uterine cytosol. Format: protein assay. The method, boiled down:
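Cytosol from uteri of Sprague-Dawley rats taken 24 h after castration, homogenized in TEGDMo buffer (pH 7.4), spun at 105 000g. Incubated on ice overnight with 1 nM [3H]E2 and competitor at 10^-12 to 10^-6 M. Dextran-coated charcoal separation, counting. RBA = EC50 E2 / EC50 analogue × 100, at least three duplicate experiments.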

The target of assay [4] is T1, Estrogen receptor (Homo sapiens) (UniProt P03372).
T1 sequence (whole entry): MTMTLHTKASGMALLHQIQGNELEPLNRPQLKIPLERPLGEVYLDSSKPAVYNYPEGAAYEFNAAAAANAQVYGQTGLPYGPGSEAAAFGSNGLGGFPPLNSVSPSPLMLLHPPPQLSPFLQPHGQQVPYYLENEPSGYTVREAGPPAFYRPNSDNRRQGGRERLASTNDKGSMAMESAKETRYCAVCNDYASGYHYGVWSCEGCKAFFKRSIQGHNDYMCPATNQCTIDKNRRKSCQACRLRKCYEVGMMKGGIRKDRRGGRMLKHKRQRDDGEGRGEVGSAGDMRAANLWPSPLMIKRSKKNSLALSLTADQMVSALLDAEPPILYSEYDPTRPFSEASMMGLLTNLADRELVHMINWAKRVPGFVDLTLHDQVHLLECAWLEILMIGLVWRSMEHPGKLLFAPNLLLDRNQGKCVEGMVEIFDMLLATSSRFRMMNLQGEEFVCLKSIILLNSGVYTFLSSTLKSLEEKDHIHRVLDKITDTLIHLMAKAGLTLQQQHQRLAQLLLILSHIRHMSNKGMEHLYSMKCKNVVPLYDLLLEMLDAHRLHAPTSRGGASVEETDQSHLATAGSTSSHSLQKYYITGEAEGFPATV
Put plainly: Inhibition of [3H]E2 binding to human Estrogen receptor-alpha ligand binding domain (LBD) expressed in Escherichia coli lysates. The method, boiled down:
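Human ERα LBD (M250-V595) expressed in E. coli lysates, competed against [3H]E2 overnight at room temperature. Bound separated by dextran-coated charcoal. RBA = EC50 of E2 / EC50 of analogue × 100, from at least three experiments in duplicate.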

Assay [5] concerns Ishikawa. Description: Inhibitory constant against stimulation of alkaline phosphatase activity in Ishikawa cells; na is not active. It is filed as functional, cell-based, Homo sapiens.
In assay [6] the test system is Ishikawa. Description: Inhibitory constant against stimulation of alkaline phosphatase activity in Ishikawa cells; not active. Format: functional, cell-based, Homo sapiens.
Assay [7] relates to Ishikawa. Put plainly: Inhibitory constant against stimulation of alkaline phosphatase activity in Ishikawa cells; mixed agonist/antagonist moderate activity. Format: functional, cell-based, Homo sapiens.
The subject of assay [8] is Ishikawa. Description: Inhibitory constant against stimulation of alkaline phosphatase activity in Ishikawa cells; weak mixed agonist/antagonist. It is filed as functional, cell-based, Homo sapiens.
The subject of assay [9] is Ishikawa. Put plainly: Relative stimulatory activity in Ishikawa cells with respect to E2. Format: functional, Homo sapiens. The procedure, abridged: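 Ishikawa alkaline phosphatase induction: phenol red-free medium, charcoal-stripped bovine serum, 3-day exposure to steroid across at least 6 log units. Read kinetically at 405 nm with 5 mM p-nitrophenyl phosphate, pH 9.8. RSA = (1/EC50 analogue) / (1/EC50 E2) × 100, fitted in at least three duplicate experiments.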

The test system of assay [10] is Ishikawa. Put plainly: Inhibitory constant of the compound against stimulationofalkaline phosphatase activity inIshikawa cells; weak mixed agonist/antagonist. Format: functional, cell-based, Homo sapiens.
Assay [11] concerns Ishikawa. Put plainly: Inhibitory constant against stimulation of alkaline phosphatase activity in Ishikawa cells; ag./ant. is mixed agonist/antagonist. Format: functional, cell-based, Homo sapiens.
The subject of assay [12] is Ishikawa. Description: Estrogenic potency measured as stimulation of alkaline phosphatase activity relative to E2 in human endometrialadenocarcinoma cells (Ishikawa). Format: functional. The method, boiled down: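 Ishikawa human endometrial adenocarcinoma cells grown in phenol red-free medium with charcoal-stripped bovine serum and steroid over at least 6 orders of magnitude for 3 days. Cells washed, freeze-thawed, then given 5 mM p-nitrophenyl phosphate at pH 9.8, with kinetic reading of p-nitrophenol at 405 nm. At least three experiments in duplicate; EC50 by curve fitting.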

Assay [13] deals with Ishikawa. Put plainly: Inhibitory constant against stimulation of alkaline phosphatase activity in Ishikawa cells; (agonist). It is filed as functional, cell-based, Homo sapiens.

By Ki is commonly meant a dissociation constant, usually derived from enzyme kinetics or from competition with a known ligand.

Chain of Estrogen receptor beta (Homo sapiens) (Q92731 whole entry, the tested form may be a part): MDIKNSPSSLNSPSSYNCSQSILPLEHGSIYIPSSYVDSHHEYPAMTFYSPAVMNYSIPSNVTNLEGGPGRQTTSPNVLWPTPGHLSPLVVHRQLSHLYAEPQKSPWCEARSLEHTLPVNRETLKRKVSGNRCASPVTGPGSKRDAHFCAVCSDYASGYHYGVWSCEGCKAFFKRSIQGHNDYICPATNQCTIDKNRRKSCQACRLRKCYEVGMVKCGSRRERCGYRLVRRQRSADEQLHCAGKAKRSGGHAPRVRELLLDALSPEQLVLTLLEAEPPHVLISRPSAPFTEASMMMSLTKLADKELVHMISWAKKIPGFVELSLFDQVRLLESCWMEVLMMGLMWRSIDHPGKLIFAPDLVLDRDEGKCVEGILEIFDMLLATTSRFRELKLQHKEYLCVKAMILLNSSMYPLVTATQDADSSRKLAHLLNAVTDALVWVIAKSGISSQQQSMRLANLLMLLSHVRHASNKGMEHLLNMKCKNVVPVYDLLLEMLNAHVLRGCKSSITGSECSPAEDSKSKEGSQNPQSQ

For `CCOCCC[C@H]1C[C@]2(C)[C@@H](O)CC[C@H]2[C@@H]2CCc3cc(O)ccc3[C@@H]12`, the Ki in assay [1] is 0.3 nM. Further, the values for the RBA in assay [2], in assay [3] and in [4] were 75%, 48% and 87%, respectively.

Turning to `CC(C)OCCC[C@H]1C[C@]2(C)[C@@H](O)CC[C@H]2[C@@H]2CCc3cc(O)ccc3[C@@H]12`, the Ki in assay [1] was 0.2 nM. For the same compound, the RBA amounted to 93% in assay [2], 114% in [3] and 220% in assay [4].

In assay [1], `CC(C)(C)OCCC[C@H]1C[C@]2(C)[C@@H](O)CC[C@H]2[C@@H]2CCc3cc(O)ccc3[C@@H]12` returned a Ki of 0.09 nM. Further, the RBA was determined as 82% in [2], 81% in assay [3] and 128% in [4].

In the case of `CC(C)OC(=O)C[C@H]1C[C@]2(C)[C@@H](O)CC[C@H]2C2CCc3cc(O)ccc3[C@H]21` (single isomer, unassigned), the affinity in assay [1], expressed as Ki, was 2.1 nM. The compound further gave an RBA in assay [3] of 17%.

On to `CCCCO[C@H]1C[C@]2(C)[C@@H](O)CC[C@H]2[C@@H]2CCc3cc(O)ccc3[C@H]21`, for which, in assay [5], the Ki entry is recorded as “Not Active”. Also, the results for the RBA in assay [2], in assay [3] and in assay [4] were 21%, 2.1% and 7.5%, respectively.

On to `CCOC(=S)C[C@H]1C[C@]2(C)[C@@H](O)CC[C@H]2C2CCc3cc(O)ccc3[C@H]21` (single isomer, unassigned), for which the affinity in [1] corresponds to a Ki of 2.7 nM. The same compound displayed an RBA in assay [3] of 10%.

`CC(=O)CC[C@H]1C[C@]2(C)[C@@H](O)CC[C@H]2[C@@H]2CCc3cc(O)ccc3[C@@H]12`: the Ki entry in assay [6] was “Not Active”. In assay [3], the RBA came to 1%.

For the compound `COCC[C@H]1C[C@]2(C)[C@@H](O)CC[C@H]2C2CCc3cc(O)ccc3[C@H]21` (single isomer, unassigned), in assay [7], the Ki result is “Partial agonist”. Further, the RBA in assay [2] is 90%; in [3], 25%; in [4], 67%.

For the compound `C[C@]12C[C@H](COCCF)[C@@H]3c4ccc(O)cc4CC[C@H]3[C@@H]1CC[C@@H]2O`, the Ki result in assay [8] is “Partial agonist”. Also, the RBA was found to be 35% in assay [2], 10% in assay [3] and 27% in [4].

As to `CCC(=O)C[C@H]1C[C@]2(C)[C@@H](O)CC[C@H]2C2CCc3cc(O)ccc3[C@H]21` (single isomer, unassigned), the Stimulatory activity in [9] is 1.9%. Further, the Ki result in assay [8] was “Partial agonist”. Also, in assay [3], the RBA is 18%.

Take `CCCOC(=O)C[C@H]1C[C@]2(C)[C@@H](O)CC[C@H]2C2CCc3cc(O)ccc3[C@H]21` (single isomer, unassigned): the affinity in assay [1] corresponds to a Ki of 1 nM. In addition, the RBA in [3] came to 38%.

As to `C[C@]12C[C@H](CCCOCCF)[C@@H]3c4ccc(O)cc4CC[C@H]3[C@@H]1CC[C@@H]2O`, the affinity in assay [1] corresponds to a Ki of 1.1 nM. Further, the results for the RBA in [2], in assay [3] and in assay [4] were 140%, 47% and 96%, respectively.

On to `CCNC(=O)C[C@H]1C[C@]2(C)[C@@H](O)CC[C@H]2C2CCc3cc(O)ccc3[C@H]21` (single isomer, unassigned), for which the Ki result in assay [10] is given as “Partial agonist”. In assay [3], the RBA stood at 0.1%.

`CC(C)(C)OCC[C@H]1C[C@]2(C)[C@@H](O)CC[C@H]2C2CCc3cc(O)ccc3[C@H]21` (single isomer, unassigned) registered a Ki in [1] of 20 nM. The RBA in [2] is 2%; in assay [3] it was 2.3%; in assay [4], 5%.

As to `CC(C)(C)COC(=O)C[C@H]1C[C@]2(C)[C@@H](O)CC[C@H]2C2CCc3cc(O)ccc3[C@H]21` (single isomer, unassigned), the Ki in [1] worked out at 5.2 nM. Besides, the RBA in assay [3] came out at 10%.

In assay [1], `COCCC[C@H]1C[C@]2(C)[C@@H](O)CC[C@H]2[C@@H]2CCc3cc(O)ccc3[C@@H]12` returned a Ki of 0.3 nM. Moreover, the RBA in [2] is 111%; in assay [3], 34%; in [4] it was 159%.

As to `CNC(=O)CC[C@H]1C[C@]2(C)[C@@H](O)CC[C@H]2[C@@H]2CCc3cc(O)ccc3[C@@H]12`, the Ki entry in [8] is on record as “Partial agonist”. The same compound returned an RBA in assay [3] of 0.6%.

`CCOC[C@H]1C[C@]2(C)[C@@H](O)CC[C@H]2[C@@H]2CCc3cc(O)ccc3[C@@H]12`: the Ki result in [11] is given as “Partial agonist”. The RBA in assay [2] amounted to 73%; in [3] it was 28%; in assay [4], 70%.

Turning to `CCCCOC[C@H]1C[C@]2(C)[C@@H](O)CC[C@H]2[C@@H]2CCc3cc(O)ccc3[C@@H]12`, in [1], affinity was put at a Ki of 0.1 nM. For the same compound, the results for the RBA in assay [2], in assay [3] and in assay [4] were 268%, 44% and 102%, respectively.

For `C[C@]12C[C@H](CCOCCF)[C@@H]3c4ccc(O)cc4CCC3[C@@H]1CC[C@@H]2O` (single isomer, unassigned), the affinity in assay [1] corresponds to a Ki of 55 nM. The RBA in [2] is 34%; in [3] it was 16%; in [4] it was 112%.

In the case of `CC(C)OCC[C@H]1C[C@]2(C)[C@@H](O)CC[C@H]2C2CCc3cc(O)ccc3[C@H]21` (single isomer, unassigned), the inhibitory constant (Ki) in assay [1] turned out to be 0.4 nM. Moreover, the figures for the RBA in [2], in [3] and in [4] were 32%, 15% and 45%, respectively.

For the compound `CCCC(=O)C[C@H]1C[C@]2(C)[C@@H](O)CC[C@H]2C2CCc3cc(O)ccc3[C@H]21` (single isomer, unassigned), the Ki in [1] turned out to be 3.1 nM. The RBA in assay [3] worked out at 13%.

`CCC(=O)CC[C@H]1C[C@]2(C)[C@@H](O)CC[C@H]2[C@@H]2CCc3cc(O)ccc3[C@@H]12` yielded a Ki in assay [1] of 16 nM. This compound also yielded an RBA in assay [3] of 3.7%.

`CCCOC[C@H]1C[C@]2(C)[C@@H](O)CC[C@H]2[C@@H]2CCc3cc(O)ccc3[C@@H]12` gave a Ki in assay [1] of 0.3 nM. Further, the RBA in [2] amounted to 125%; in assay [3], 43%; in assay [4], 146%.

As to `CCNC(=O)CC[C@H]1C[C@]2(C)[C@@H](O)CC[C@H]2[C@@H]2CCc3cc(O)ccc3[C@@H]12`, in [8], the Ki result was “Partial agonist”. This compound yielded an RBA in assay [3] of 3.7%.

In assay [1], `CCOCC[C@H]1C[C@]2(C)[C@@H](O)CC[C@H]2C2CCc3cc(O)ccc3[C@H]21` (single isomer, unassigned) returned a Ki of 0.3 nM. Further, the RBA turned out to be 40% in [2], 31% in assay [3] and 49% in assay [4].

As to `COC[C@H]1C[C@]2(C)C(O)CC[C@H]2[C@@H]2CCc3cc(O)ccc3[C@@H]12` (some centres undefined), the Relative stimulatory activity in [12] turned out to be 125%. Also, the RBA turned out to be 240% in assay [2], 20% in assay [3] and 114% in assay [4]. In addition, in assay [13], the Ki result is “Agonist”.

In turn, `CCCOCC[C@H]1C[C@]2(C)[C@@H](O)CC[C@H]2C2CCc3cc(O)ccc3[C@H]21` (single isomer, unassigned) registered a Ki in assay [1] of 0.3 nM. The RBA was found to be 88% in assay [2], 65% in assay [3] and 54% in assay [4].

In assay [1], `CCCC(=O)CC[C@H]1C[C@]2(C)[C@@H](O)CC[C@H]2[C@@H]2CCc3cc(O)ccc3[C@@H]12` gave a Ki of 13 nM. Also, in assay [3], the RBA is 7.7%.
